ChEMBL document CHEMBL2311405, “Synthesis and biological evaluation of indenoisoquinolines that inhibit both tyrosyl-DNA phosphodiesterase I (Tdp1) and topoisomerase I (Top1)” (J Med Chem, 2013)
Calls of active or inactive are those of the source. The rule behind the calls is not given here.

What was measured:
[1] = biological target: T1, DNA topoisomerase 1 (Homo sapiens) (UniProt P11387); assay: Inhibition of recombinant Top1 (unknown origin) using 3'-[32P]-end-labeled 117 bp oligonucleotide as substrate after 20 mins by SDS-PAGE analysis
T1 sequence (whole entry): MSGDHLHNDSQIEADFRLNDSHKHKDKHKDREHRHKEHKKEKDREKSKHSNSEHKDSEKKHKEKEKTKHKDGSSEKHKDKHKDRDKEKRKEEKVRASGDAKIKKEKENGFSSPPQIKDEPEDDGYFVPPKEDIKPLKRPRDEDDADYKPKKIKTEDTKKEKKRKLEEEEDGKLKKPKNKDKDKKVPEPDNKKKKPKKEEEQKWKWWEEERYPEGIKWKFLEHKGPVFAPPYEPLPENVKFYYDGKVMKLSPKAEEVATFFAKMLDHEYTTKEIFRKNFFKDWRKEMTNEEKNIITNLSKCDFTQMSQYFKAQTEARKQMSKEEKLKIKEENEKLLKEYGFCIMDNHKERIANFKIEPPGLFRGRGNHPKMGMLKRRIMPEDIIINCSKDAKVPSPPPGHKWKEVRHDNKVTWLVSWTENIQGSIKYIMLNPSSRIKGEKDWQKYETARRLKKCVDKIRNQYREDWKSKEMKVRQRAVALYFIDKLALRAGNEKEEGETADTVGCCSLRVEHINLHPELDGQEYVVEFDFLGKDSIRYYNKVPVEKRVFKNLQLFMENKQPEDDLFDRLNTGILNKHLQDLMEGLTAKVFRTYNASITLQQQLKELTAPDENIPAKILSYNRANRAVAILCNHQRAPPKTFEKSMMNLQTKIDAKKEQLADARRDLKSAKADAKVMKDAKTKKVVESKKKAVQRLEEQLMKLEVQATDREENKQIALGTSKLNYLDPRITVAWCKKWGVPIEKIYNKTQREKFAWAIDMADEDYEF
Procedure, shortened: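 3′-[32P]-end-labeled 117-bp DNA at 2 nM incubated with recombinant Top1 at 25 °C for 20 min across a range of compound concentrations. Stopped with SDS (0.5% final) plus formamide loading dye, then 20% denaturing PAGE. Dried gels were phosphorimaged.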

[2] = biological target: Tyrosyl-DNA phosphodiesterase 1 (Homo sapiens, UniProt Q9NUW8); assay: Inhibition of recombinant Tdp1 (unknown origin) using 5'-[32P]-labeled single-stranded DNA oligonucleotide containing 3'-phosphotyrosine as substrate after 15 mins by PAGE analysis
Tyrosyl-DNA phosphodiesterase 1, sequence (Q9NUW8 whole entry): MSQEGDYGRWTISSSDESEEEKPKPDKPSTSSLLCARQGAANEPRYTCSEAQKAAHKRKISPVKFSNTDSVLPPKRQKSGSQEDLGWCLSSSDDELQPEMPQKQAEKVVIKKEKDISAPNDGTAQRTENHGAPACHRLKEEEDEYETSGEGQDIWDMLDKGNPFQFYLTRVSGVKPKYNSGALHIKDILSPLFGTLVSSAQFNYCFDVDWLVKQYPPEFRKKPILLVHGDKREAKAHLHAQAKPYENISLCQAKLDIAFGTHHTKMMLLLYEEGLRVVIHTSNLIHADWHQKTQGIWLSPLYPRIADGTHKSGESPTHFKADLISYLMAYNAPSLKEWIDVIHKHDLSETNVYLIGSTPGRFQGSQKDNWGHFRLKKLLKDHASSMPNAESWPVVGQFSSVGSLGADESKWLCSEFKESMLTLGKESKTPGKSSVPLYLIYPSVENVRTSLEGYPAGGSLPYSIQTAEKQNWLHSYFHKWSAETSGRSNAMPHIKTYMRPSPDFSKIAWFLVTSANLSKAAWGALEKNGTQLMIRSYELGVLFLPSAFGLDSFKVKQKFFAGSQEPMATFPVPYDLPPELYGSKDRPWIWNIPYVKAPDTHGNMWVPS

[3] = biological target: T1, DNA topoisomerase 1 (Homo sapiens); assay: Inhibition of recombinant Top1 (unknown origin) using 3'-[32P]-end-labeled 117 bp oligonucleotide as substrate after 20 mins by SDS-PAGE analysis relative to 1 uM MJ-3-65
SF-539 = assay: Growth inhibition of human SF539 cells; format: functional
Procedure, shortened: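 Human cancer cell line panel, compounds tested at concentrations up to 10 μM. GI50 per cell line is the mean of two determinations where a standard error is given, otherwise from one determination.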

MDA-MB-435 = assay: Growth inhibition of human MDA-MB-435 cells; format: functional
SN12C = assay: Growth inhibition of human SN12C cells; format: functional
DU-145 = assay: Growth inhibition of human DU145 cells; format: functional
OVCAR-3 = assay: Growth inhibition of human OVCAR3 cells; format: functional
UACC-62 = assay: Growth inhibition of human UACC62 cells; format: functional
HCT-116 = assay: Growth inhibition of human HCT116 cells; format: functional
HOP-62 = assay: Growth inhibition of human HOP62 cells; format: functional

## CC(C)(C)OC(=O)NCCCn1c2c(c3ccc(NCC(=O)O)cc3c1=O)C(=O)c1ccccc1-2
[1]
  inhibition: inactive
[2]
  IC50: > 111000 nM

## COc1ccc2c(c1)-c1c(c3ccc([N+](=O)[O-])cc3c(=O)n1CCCBr)C2=O
[3]
  inhibition: Active
[2]
  IC50: > 111000 nM

## COC(=O)CCC(=O)Nc1ccc2c3c(n(C)c(=O)c2c1)-c1ccccc1C3=O
[2]
  IC50: > 111000 nM

## Cn1c2c(c3ccc(NCC(=O)O)cc3c1=O)C(=O)c1ccccc1-2
[1]
  inhibition: inactive
[2]
  IC50: > 111000 nM

## COc1ccc2c(c1)-c1c(c3ccc([N+](=O)[O-])cc3c(=O)n1CCCN1CCOCC1)C2=O
[3]
  inhibition: Active
[2]
  IC50: > 111000 nM

## CC(=O)Nc1ccc2c3c(n(CCCN=[N+]=[N-])c(=O)c2c1)-c1ccccc1C3=O
[3]
  inhibition: Active

## COC(=O)CCCC(=O)Nc1ccc2c3c(n(C)c(=O)c2c1)-c1ccccc1C3=O
[1]
  inhibition: inactive
[2]
  IC50: > 111000 nM

## COC(=O)CCCC(=O)Nc1ccc2c3c(n(CCCN)c(=O)c2c1)-c1ccccc1C3=O
[1]
  inhibition: inactive
SF-539
  GI50: 1470 nM
MDA-MB-435
  GI50: 2050 nM
SN12C
  GI50: 1020 nM
DU-145
  GI50: 540 nM
OVCAR-3
  GI50: 1470 nM
UACC-62
  GI50: 1220 nM
HCT-116
  GI50: 380 nM
HOP-62
  GI50: 790 nM

## CC(=O)Nc1ccc2c3c(n(CCCN)c(=O)c2c1)-c1ccccc1C3O (configuration not stated)
[1]
  inhibition: inactive

## COC(=O)CC(=O)Nc1ccc2c3c(n(CCCNC(=O)OC(C)(C)C)c(=O)c2c1)-c1ccccc1C3=O
[1]
  inhibition: inactive
[2]
  IC50: > 111000 nM

## NCCCn1c2c(c3ccccc3c1=O)C(=O)c1ccccc1-2
[3]
  inhibition: Active

## O=C1c2ccccc2-c2c1c1ccc([N+](=O)[O-])cc1c(=O)n2CCCO
MDA-MB-435
  GI50: 1970 nM
SN12C
  GI50: 470 nM
DU-145
  GI50: 430 nM
OVCAR-3
  GI50: 870 nM
UACC-62
  GI50: 310 nM
HCT-116
  GI50: 190 nM
[3]
  inhibition: Active

## COc1ccc2c(c1)C(=O)c1c-2n(CCCN)c(=O)c2cc(I)ccc12
SF-539
  GI50: 390 nM
MDA-MB-435
  GI50: 960 nM
SN12C
  GI50: 50 nM
DU-145
  GI50: 50 nM
OVCAR-3
  GI50: 1320 nM
UACC-62
  GI50: 140 nM
HCT-116
  GI50: 70 nM
HOP-62
  GI50: 140 nM

## NCCCn1c2c(c3ccc(NC(=O)CC(=O)O)cc3c1=O)C(=O)c1ccccc1-2
[1]
  inhibition: inactive
[2]
  IC50: > 111000 nM

## CCOC(=O)CNc1ccc2c3c(n(C)c(=O)c2c1)-c1ccccc1C3=O
[1]
  inhibition: inactive
[2]
  IC50: > 111000 nM

## Cn1c2c(c3ccc(NC(=O)C(=O)O)cc3c1=O)C(=O)c1ccccc1-2
[3]
  inhibition: Active

## COc1ccc2c(c1)-c1c(c3ccc([N+](=O)[O-])cc3c(=O)n1CCCN)C2=O
SF-539
  GI50: 610 nM
MDA-MB-435
  GI50: 580 nM
SN12C
  GI50: 150 nM
DU-145
  GI50: 180 nM
OVCAR-3
  GI50: 540 nM
HCT-116
  GI50: 60 nM
[3]
  inhibition: Active

## NCCCn1c2c(c3ccc(NC(=O)CCC(=O)O)cc3c1=O)C(=O)c1ccccc1-2
[1]
  inhibition: inactive
[2]
  IC50: > 111000 nM

## COC(=O)CC(=O)Nc1ccc2c3c(n(CCCN)c(=O)c2c1)-c1ccccc1C3=O
SF-539
  GI50: 4030 nM
MDA-MB-435
  GI50: 2330 nM
SN12C
  GI50: 1460 nM
DU-145
  GI50: 1570 nM
OVCAR-3
  GI50: 3220 nM
UACC-62
  GI50: 1690 nM
HCT-116
  GI50: 540 nM
HOP-62
  GI50: 1560 nM
[2]
  IC50: 18000 nM

## COC(=O)CCCC(=O)Nc1ccc2c3c(n(CCCNC(=O)OC(C)(C)C)c(=O)c2c1)-c1ccccc1C3=O
[1]
  inhibition: inactive
[2]
  IC50: > 111000 nM

## COC(=O)CCCCC(=O)Nc1ccc2c3c(n(C)c(=O)c2c1)-c1ccccc1C3=O
[1]
  inhibition: inactive
[2]
  IC50: > 111000 nM

## COc1ccc2c(c1)-c1c(c3ccc([N+](=O)[O-])cc3c(=O)n1CCCN=[N+]=[N-])C2=O
[1]
  inhibition: inactive
[2]
  IC50: > 111000 nM

## COc1ccc2c(c1)C(=O)c1c-2n(CCCN)c(=O)c2cc(N)ccc12
SF-539
  GI50: 30 nM
MDA-MB-435
  GI50: 120 nM
SN12C
  GI50: < 10 nM
DU-145
  GI50: < 10 nM
OVCAR-3
  GI50: 20 nM
UACC-62
  GI50: 100 nM
HCT-116
  GI50: < 10 nM
HOP-62
  GI50: < 10 nM

## COC(=O)CC(=O)Nc1ccc2c3c(n(C)c(=O)c2c1)-c1ccccc1C3=O
[1]
  inhibition: inactive
[2]
  IC50: > 111000 nM

## NCCCn1c2c(c3ccc(NC(=O)CCCC(=O)O)cc3c1=O)C(=O)c1ccccc1-2
[1]
  inhibition: inactive
[2]
  IC50: > 111000 nM

## CC(=O)Nc1ccc2c3c(n(CCCN)c(=O)c2c1)-c1ccccc1C3=O
[1]
  inhibition: inactive

## CCOC(=O)CNc1ccc2c3c(n(CCCN)c(=O)c2c1)-c1ccccc1C3=O
SF-539
  GI50: 8910 nM
MDA-MB-435
  GI50: 3050 nM
SN12C
  GI50: 1750 nM
DU-145
  GI50: 1680 nM
OVCAR-3
  GI50: 3120 nM
UACC-62
  GI50: 2250 nM
HCT-116
  GI50: 440 nM
HOP-62
  GI50: 930 nM

## N#Cc1ccc2c3c(n(CCCn4ccnc4)c(=O)c2c1)-c1ccccc1C3=O
[3]
  inhibition: Active
[2]
  IC50: > 111000 nM

## Cn1c2c(c3ccc(NC(=O)CC(=O)O)cc3c1=O)C(=O)c1ccccc1-2
[2]
  IC50: > 111000 nM

## COC(=O)C(=O)Nc1ccc2c3c(n(C)c(=O)c2c1)-c1ccccc1C3=O
[1]
  inhibition: inactive
[2]
  IC50: > 111000 nM

## COC(=O)CCC(=O)Nc1ccc2c3c(n(CCCNC(=O)OC(C)(C)C)c(=O)c2c1)-c1ccccc1C3=O
[1]
  inhibition: inactive
[2]
  IC50: > 111000 nM

## COC(=O)CCCCC(=O)Nc1ccc2c3c(n(CCCN)c(=O)c2c1)-c1ccccc1C3=O
SF-539
  GI50: 5650 nM
MDA-MB-435
  GI50: 4300 nM
SN12C
  GI50: 1820 nM
DU-145
  GI50: 770 nM
OVCAR-3
  GI50: 3520 nM
UACC-62
  GI50: 2430 nM
HCT-116
  GI50: 510 nM
HOP-62
  GI50: 2320 nM

## CC(C)(C)OC(=O)NCCCn1c2c(c3ccc(NC(=O)CCCC(=O)O)cc3c1=O)C(=O)c1ccccc1-2
[1]
  inhibition: inactive
[2]
  IC50: > 111000 nM

## NCCCn1c2c(c3ccc(NC(=O)CCCCC(=O)O)cc3c1=O)C(=O)c1ccccc1-2
[1]
  inhibition: inactive
[2]
  IC50: > 111000 nM

## NCCCn1c2c(c3ccc(NC(=O)C(=O)O)cc3c1=O)C(=O)c1ccccc1-2
[1]
  inhibition: inactive
[2]
  IC50: > 111000 nM

## N#Cc1ccc2c3c(n(CCCN4CCOCC4)c(=O)c2c1)-c1ccccc1C3=O
[3]
  inhibition: Active
[2]
  IC50: > 111000 nM

## CC(=O)Nc1ccc2c3c(n(CCCO)c(=O)c2c1)-c1ccccc1C3=O
[1]
  inhibition: inactive

## NCCCn1c2c(c3ccc(N)cc3c1=O)C(=O)c1ccccc1-2
SF-539
  GI50: 340 nM
MDA-MB-435
  GI50: 230 nM
SN12C
  GI50: 230 nM
DU-145
  GI50: 120 nM
OVCAR-3
  GI50: 130 nM
UACC-62
  GI50: 300 nM
HCT-116
  GI50: 180 nM
HOP-62
  GI50: 270 nM
